ChEMBL document CHEMBL1155216, “A direct synthesis of 5,6-dihydroindolo[2,1-a]isoquinolines that exhibit immunosuppressive activity” (Bioorg Med Chem Lett, 2009)
Calls of active or inactive are those of the source. No cut-off for these calls is given here.

How the values were obtained:
Splenocyte [1] = assay: Immunosuppressive activity in influenza virus A/PR/8/34-H1N1 infected mouse splenocytes assessed as reduction of IL-10 level at 0.5 mg/ml after 96 hrs by ELISA; format: functional, cell-based
Method in brief: (§1)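 Spleen cells from mice taken 7 days after influenza infection; RBCs lysed with ammonium chloride, washed in HBSS, 5 × 10⁶ cells/ml in AIM-V. Restimulated with virus, compounds at 0.5 mg/ml final, triplicate, 37 °C, 5% CO₂. Supernatants collected at 48 h for IL-2 and IFN-γ and at 96 h for IL-10. Sandwich ELISA, TMB readout, four-parameter standard-curve fit.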

Splenocyte [2] = assay: Immunosuppressive activity in influenza virus A/PR/8/34-H1N1 infected mouse splenocytes assessed as reduction of IFN-gamma level at 0.5 mg/ml after 48 hrs by ELISA; format: functional, cell-based; method in brief: as §1
Splenocyte [3] = assay: Immunosuppressive activity in influenza virus A/PR/8/34-H1N1 infected mouse splenocytes assessed as reduction of IL-2 level at 0.5 mg/ml after 48 hrs by ELISA; format: functional, cell-based; method in brief: as §1
[4] = Cytotoxicity against mouse splenocytes assessed as cell viability after 24 hrs by MTS assay; format: cell-based; details: splenocyte
Method in brief: (§2)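 Spleen cells from non-infected mice, no stimulus added, cultured at 5 × 10⁶ cells/ml in AIM-V medium (1.25 × 10⁵ cells/well) with each compound for the stated time at 37 °C, 5% CO₂, humidified. MTS plus phenazine ethosulfate then added and incubated 3 h more. Absorbance read at 490 nm. Viability compared against vehicle control.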

[5] = Cytotoxicity against mouse splenocytes assessed as cell viability after 48 hrs by MTS assay; format: cell-based; details: splenocyte; method in brief: as §2
[6] = Cytotoxicity against mouse splenocytes assessed as cell viability after 72 hrs by MTS assay; format: cell-based; details: splenocyte; method in brief: as §2

SMILES | Activity (Splenocyte [1]) | Activity (Splenocyte [2]) | Activity (Splenocyte [3]) | Activity [4] | Activity [5] | Activity [6]
FC(F)(F)c1ccc2c(c1)cc1n2CCc2ccccc2-1 | Active | Active | Active | Non-toxic | Non-toxic | Non-toxic
COc1cc2c(cc1OC)-c1cc3cc(C(F)(F)F)ccc3n1CC2 | Active | Active | Active | Toxic | Toxic | Toxic
COc1cc2c(cc1OC)-c1cc3ccccc3n1CC2 | Active | Active | Active | Toxic | Toxic | Toxic
COc1cc2c(cc1OC)-c1cc3cccc(OC)c3n1CC2 | Active | Active | Active | – | – | –
c1ccc2c(c1)CCn1c-2cc2ccccc21 | Active | Active | Active | – | – | –
FC(F)(F)c1ccc2cc3n(c2c1)CCc1ccccc1-3 | Active | Active | Active | Toxic | Non-toxic | Non-toxic
COc1cc2c(cc1OC)-c1cc3cc(OC)c(OC)cc3n1CC2 | Active | Active | Active | Toxic | Toxic | Toxic
COc1cc2cc3n(c2cc1OC)CCc1ccccc1-3 | Active | Active | Active | Toxic | Toxic | Toxic
COc1cc2c(cc1OC)-c1cc3ccc(C(F)(F)F)cc3n1CC2 | Active | Active | Active | Toxic | Non-toxic | Non-toxic
COc1cccc2cc3n(c12)CCc1ccccc1-3 | Active | Active | Active | Toxic | Toxic | Toxic
